Compound activity deposited in PubChem BioAssay by several laboratories.
Most compounds without a hit are left out; they make up all but 3.6% or so of the library.
GRIN3A LBD mod: modulates the human NR3A ligand-binding domain | Tm shift relative to glycine control, % at 25 µM | 340,000 compounds, 2.5% hits | NR3A LBD differential scanning fluorimetry, Tm shift; 0% = protein alone, 100% = glycine-bound protein | AID 1259313;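 active means melting temperature shift of at least 10% of the positive control shift, at one fixed dose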
UCH37 DUB inh: human UCH37 deubiquitinating enzyme inhibition; Q9Y5K5; purified proteasome/UCH37, Ub-AMC cleavage fluorescence; inhibition, % (test concentration not listed); 330,000 compounds, 0.33% hits;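 active means mean inhibition over replicate wells above about 20%, limit read from the data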;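 further: 0% = compound-free wells with enzyme and 100% = wells lacking proteasome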
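Material: human UCH37 enzyme supplied as purified proteasome complex. Measure: % inhibition of Ub-AMC cleavage fluorescence. Medium: pH 7.4 Tris-HCl (50 mM) with ovalbumin, ATP-MgCl2, DTT. Times: 30 min preincubation with enzyme, 25 min cleavage at room temperature. Detection: AMC fluorescence intensity at 355/460 nm.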
NadD inh: NadD (S. aureus) enzyme inhibition. purified NadD enzyme, colorimetric absorbance read-out. 360,000 compounds, 0.78% hits. inhibition, % at 20 µM; in the data active means inhibition above about 26%
ATG4B inhibitor: inhibitors of human ATG4B cysteine protease. ATG4B cleavage of LC3-PLA2, NBD-HPC fluorescence, 1 h. AID 504462. 340,000 compounds, 0.51% hits. inhibition, % at 8.33 µM. Q9Y4P1; in the data active means inhibition above about 40%
Target sequence (Q9Y4P1 whole entry, looked up): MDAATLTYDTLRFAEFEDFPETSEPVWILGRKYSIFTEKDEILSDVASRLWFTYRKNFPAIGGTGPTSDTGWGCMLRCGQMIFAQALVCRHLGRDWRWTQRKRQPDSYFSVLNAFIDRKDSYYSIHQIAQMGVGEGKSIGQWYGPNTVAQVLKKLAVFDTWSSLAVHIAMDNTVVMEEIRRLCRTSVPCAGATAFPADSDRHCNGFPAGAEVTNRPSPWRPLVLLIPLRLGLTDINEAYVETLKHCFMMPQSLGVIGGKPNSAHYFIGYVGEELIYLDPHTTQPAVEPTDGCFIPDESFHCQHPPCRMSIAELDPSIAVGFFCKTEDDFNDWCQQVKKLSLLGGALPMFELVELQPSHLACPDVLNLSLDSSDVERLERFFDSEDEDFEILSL
SENP1 inh: blocks the human SENP1 SUMO protease catalytic domain | inhibition, % at 10 µM | AID 624204 | 360,000 compounds, 0.21% hits | recombinant SENP1 catalytic domain, CyPet-SUMO1-YPet FRET cleavage;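 active means inhibition at least 30% at 10 µM, raw YFP signal under a set limit, fluorescence ratio 0.5 to 1.5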;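 further: 0% = enzyme with DMSO and 100% = no enzyme wells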
Target sequence (Q9P0U3 419-644 limits assumed): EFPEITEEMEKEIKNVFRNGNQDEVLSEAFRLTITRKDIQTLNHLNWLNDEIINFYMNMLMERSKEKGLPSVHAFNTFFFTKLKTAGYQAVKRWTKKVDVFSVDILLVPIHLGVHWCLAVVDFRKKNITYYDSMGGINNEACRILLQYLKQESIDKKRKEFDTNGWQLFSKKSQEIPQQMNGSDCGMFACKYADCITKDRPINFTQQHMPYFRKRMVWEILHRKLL
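Controls: no-enzyme wells low, DMSO-plus-enzyme wells high control. Test system: human recombinant His6-tagged SENP1 catalytic domain enzyme. Reagent: SFCypet-SUMO1-SFYpet FRET protein substrate, 25 nM final. Doses: one dose per compound, 10 µM, 0.5% DMSO. Detection: FRET, CFP and YFP emission. Timing: 50 min reaction at room temperature.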
Starred values were filed as active, the others as inactive.

Results for COC(=O)C(=Nc1ccccc1)/C(C(=O)C(=O)N(C)c1ccccc1)=C(/O)c1ccccc1 ?
UCH37 DUB inh: 8

What do the screens show for `COc1ccc(NC(=O)CN(C)CC(=O)NCC(=O)Nc2ccc(F)cc2)cc1`?
GRIN3A LBD mod: 2; UCH37 DUB inh: 1; NadD inh: 2; ATG4B inhibitor: -5; SENP1 inh: 0

What do the screens show for `C#CCn1c(=NC(=O)c2cc(Cl)sc2Cl)sc2cc(S(N)(=O)=O)ccc21`?
GRIN3A LBD mod: 31*; UCH37 DUB inh: -21; NadD inh: 17; ATG4B inhibitor: -6; SENP1 inh: -2

What do the screens show for `Cc1cccnc1Nc1nc(-c2ccc(O)cc2O)cs1`?
GRIN3A LBD mod: 25*; UCH37 DUB inh: 2; NadD inh: 8; ATG4B inhibitor: -16; SENP1 inh: -1

How did COc1ccc(NS(=O)(=O)c2ccc(O)c(NC(=O)c3ccc(S(=O)(=O)N4CCCCCC4)cc3)c2)cc1 do in these assays?
GRIN3A LBD mod: 16*; UCH37 DUB inh: 2; NadD inh: 29; ATG4B inhibitor: 8; SENP1 inh: 5

What do the screens show for `O=C(NN=C/C=C/c1ccccc1)c1n[nH]c2c1CCC2`?
UCH37 DUB inh: 2

What do the screens show for `O=C(NN=Cc1ccc2c(c1)OCO2)C(=O)Nc1ccc2ccccc2c1`?
UCH37 DUB inh: 0

Results for CC(C)c1ccc(NC(=O)c2snc3ccc(Cl)cc23)cc1 ?
GRIN3A LBD mod: 10*; UCH37 DUB inh: 4; NadD inh: -2; ATG4B inhibitor: -1; SENP1 inh: 1

Results for O=C(NCc1ccco1)c1cc(-c2ccccc2)on1 ?
GRIN3A LBD mod: 11*; UCH37 DUB inh: 3; NadD inh: 1; ATG4B inhibitor: 4; SENP1 inh: 0

Results for Cc1cc(-c2cccs2)c2c(N)c(C(=O)c3ccc4c(c3)OCO4)sc2n1 ?
GRIN3A LBD mod: 21*; UCH37 DUB inh: -17; NadD inh: 7; ATG4B inhibitor: 2; SENP1 inh: -27

Results for COc1cc2cc(C(=O)Nc3ccc4c(c3)OCCO4)[nH]c2cc1OC ?
GRIN3A LBD mod: 11*; UCH37 DUB inh: 2; NadD inh: -3; ATG4B inhibitor: -13; SENP1 inh: -2

How did CC1=Nc2ccccc2C1=Cc1sc(Nc2ccc(C)cc2)nc1O do in these assays?
UCH37 DUB inh: 5

Results for Cc1nn(CCCC(=O)NCc2ccc(Cl)cc2)c(C)c1[N+](=O)[O-] ?
GRIN3A LBD mod: 12*; UCH37 DUB inh: 6; NadD inh: -10; ATG4B inhibitor: 15; SENP1 inh: 2

Results for NC(=O)c1ccc(NC(=O)COC(=O)/C=C/c2ccc(Br)o2)cc1 ?
GRIN3A LBD mod: -12; UCH37 DUB inh: 5; NadD inh: 4; ATG4B inhibitor: -3; SENP1 inh: -4

Results for CNC(=S)NN=Cc1cn(Cc2c(F)cccc2Cl)c2ccccc12 ?
UCH37 DUB inh: 8

What do the screens show for `Oc1ccc2ccccc2c1CNc1ccc(Br)cc1`?
GRIN3A LBD mod: 15*; UCH37 DUB inh: 3; ATG4B inhibitor: -15

How did CCOC(=O)NN=C(C)c1ccc(Oc2ncccn2)cc1 do in these assays?
UCH37 DUB inh: 3

What do the screens show for `CCOC(=O)c1sc(N(Cc2ccccc2)C(=O)COC(=O)c2ccccc2O)nc1C`?
GRIN3A LBD mod: 2; UCH37 DUB inh: -1; NadD inh: -4; ATG4B inhibitor: 3; SENP1 inh: 2

Results for O=[N+]([O-])c1ccc(Cl)c(C=NN2CCN(Cc3ccc(Cl)cc3)CC2)c1 ?
UCH37 DUB inh: 0

What do the screens show for `COc1c(C=NNC(=O)c2ccncc2)c(CCN(C)C(C)=O)cc2c1OCO2`?
UCH37 DUB inh: 6

Results for Nc1nonc1-n1nnc(C(=O)N/N=C/c2ccccc2Cl)c1CSc1ccccc1 ?
GRIN3A LBD mod: 30*; NadD inh: 9; ATG4B inhibitor: -31; SENP1 inh: 3

How did CCCCCCc1cc2cc(C(=O)Nc3ccccc3)c(=O)oc2cc1O do in these assays?
GRIN3A LBD mod: 17*; UCH37 DUB inh: -64; NadD inh: 8; ATG4B inhibitor: -3; SENP1 inh: -29

Results for COc1cccc(C(=O)NCCSc2ccc(F)cc2)c1 ?
GRIN3A LBD mod: -1; UCH37 DUB inh: -1; NadD inh: -2; ATG4B inhibitor: 5; SENP1 inh: 3

What do the screens show for `COc1ccc(-c2cn3c(C)c(C(=O)Nc4cccc(NC(C)=O)c4)sc3n2)cc1`?
GRIN3A LBD mod: 13*; UCH37 DUB inh: 2; NadD inh: -6; ATG4B inhibitor: -25; SENP1 inh: -2

What do the screens show for `C/C(C=NNC(=O)CCn1nnc2ccccc21)=C\c1ccccc1`?
UCH37 DUB inh: 4

What do the screens show for `Cn1cc(C(=O)NN=CC2=C(N3CCOCC3)/C(=C/c3ccc([N+](=O)[O-])cc3)CC2)ccc1=O`?
UCH37 DUB inh: 2

What do the screens show for `O=C(NNc1nc(-c2ccccc2)c2cc(Br)ccc2n1)c1ccc(S(=O)(=O)N2CCOCC2)cc1`?
GRIN3A LBD mod: -7; UCH37 DUB inh: 2; NadD inh: 24; ATG4B inhibitor: -4; SENP1 inh: 0

What do the screens show for `CC/C(=N/Nc1ccc(Cl)cc1)c1cnnc(SC)n1`?
GRIN3A LBD mod: 17*; NadD inh: 1; ATG4B inhibitor: -3; SENP1 inh: 29

What do the screens show for `NC(=O)c1ccc(-n2nnnc2Oc2ccc(Br)cc2)cc1`?
GRIN3A LBD mod: 1; UCH37 DUB inh: 3; NadD inh: -2; ATG4B inhibitor: -1; SENP1 inh: 2

Results for Oc1nc(Nc2ccccc2)sc1/C=C1\C=Nc2ccccc21 ?
GRIN3A LBD mod: 27*; UCH37 DUB inh: 3; NadD inh: 1; ATG4B inhibitor: 15; SENP1 inh: -142

What do the screens show for `CCC(C)(C)NC(=O)C(c1cccn1C)N(C(=O)Cn1nnc2ccccc21)c1ccc(F)cc1` (configuration not stated)?
GRIN3A LBD mod: 1; UCH37 DUB inh: 4; NadD inh: -8; ATG4B inhibitor: -8; SENP1 inh: 0

How did CC(CC(=O)Nc1ccc(Cl)c(C(F)(F)F)c1)=NNC(=O)c1cnccn1 do in these assays?
UCH37 DUB inh: 3

What do the screens show for `Nc1[nH]n2c(=O)cc(-c3ccccc3)nc2c1N=Nc1ccccc1`?
GRIN3A LBD mod: 16*; UCH37 DUB inh: 9; NadD inh: 31*; ATG4B inhibitor: -1; SENP1 inh: 1

How did Oc1ccc(Nc2nc(-c3ccccc3F)nc3ccccc23)cc1 do in these assays?
GRIN3A LBD mod: 25*; UCH37 DUB inh: -4; NadD inh: -4; ATG4B inhibitor: -11; SENP1 inh: -4

How did CCN1CCN(C2=CC3=CC(=C(C#N)C#N)CCC3CC2)CC1 (configuration not stated) do in these assays?
GRIN3A LBD mod: -1; UCH37 DUB inh: 32*; NadD inh: 2; ATG4B inhibitor: -129; SENP1 inh: -34

What do the screens show for `CC(Nc1n[nH]c(=O)[nH]c1=O)C(=O)NN=Cc1ccccc1` (configuration not stated)?
UCH37 DUB inh: 3

Results for O=C(O)CC1S/C(=N/N=CC2CC=CCC2)NC1=O (configuration not stated) ?
UCH37 DUB inh: 6

Results for O=C(/C=C/c1ccccc1)NC(=S)Nc1ccccc1C(=O)NC1CCCCC1 ?
GRIN3A LBD mod: 25*; UCH37 DUB inh: 2; NadD inh: 7; ATG4B inhibitor: -9; SENP1 inh: 1
